Data: ChEMBL document CHEMBL3616417, “Discovery of selective N-[3-(1-methyl-piperidine-4-carbonyl)-phenyl]-benzamide-based 5-HT₁ F receptor agonists: Evolution from bicyclic to monocyclic cores” (Bioorg Med Chem Lett, 2015)
pEC50, pKi: −log10 of the molar value. Activity calls are given as the source filed them. The calls are words filed in the database; no cut-off is given here.

Assays:
[1] = target: 5-HT1A/5-HT1F (Homo sapiens) (UniProt P30939+P08908); assay: Selectivity index, ratio of Ki for human 5HT1A receptor to Ki for human 5HT1F receptor
How it was run: (§1)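 Ratio of the Ki at the 5-HT1A, 5-HT1B or 5-HT1D receptor to the Ki at the 5-HT1F receptor. Each Ki comes from at least two radioligand binding determinations in cell lines expressing the human receptor.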

[2] = target: T1, 5-hydroxytryptamine receptor 1F (Homo sapiens, UniProt P30939); assay: Binding affinity to human 5HT1F receptor by radioligand binding assay
T1 sequence (P30939 whole entry): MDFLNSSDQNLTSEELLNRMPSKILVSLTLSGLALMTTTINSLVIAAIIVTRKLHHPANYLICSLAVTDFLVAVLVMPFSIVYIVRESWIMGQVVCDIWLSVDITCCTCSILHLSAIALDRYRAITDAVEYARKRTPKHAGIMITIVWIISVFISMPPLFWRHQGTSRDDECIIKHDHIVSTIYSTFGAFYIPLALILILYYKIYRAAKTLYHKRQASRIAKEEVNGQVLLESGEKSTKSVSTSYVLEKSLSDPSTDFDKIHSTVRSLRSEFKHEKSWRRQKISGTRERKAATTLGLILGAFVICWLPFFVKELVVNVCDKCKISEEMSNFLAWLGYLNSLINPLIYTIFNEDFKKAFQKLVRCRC
How it was run: (§2)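 In vitro radioligand displacement binding on cell lines expressing the appropriate human serotonin receptor subtype. Affinity is expressed as Ki (nM), each the mean of at least two determinations.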

[3] = target: 5-HT1D/5-HT1F (Homo sapiens) (UniProt P30939+P28221); assay: Selectivity index, ratio of Ki for human 5HT1D receptor to Ki for human 5HT1F receptor; how it was run: as §1
[4] = target: 5-HT1B/5-HT1F (Homo sapiens) (UniProt P30939+P28222); assay: Selectivity index, ratio of Ki for human 5HT1B receptor to Ki for human 5HT1F receptor; how it was run: as §1
[5] = target: T2, 5-hydroxytryptamine receptor 1A (Homo sapiens) (UniProt P08908); assay: Binding affinity to human 5HT1A receptor by radioligand binding assay; how it was run: as §2
T2 sequence (whole entry): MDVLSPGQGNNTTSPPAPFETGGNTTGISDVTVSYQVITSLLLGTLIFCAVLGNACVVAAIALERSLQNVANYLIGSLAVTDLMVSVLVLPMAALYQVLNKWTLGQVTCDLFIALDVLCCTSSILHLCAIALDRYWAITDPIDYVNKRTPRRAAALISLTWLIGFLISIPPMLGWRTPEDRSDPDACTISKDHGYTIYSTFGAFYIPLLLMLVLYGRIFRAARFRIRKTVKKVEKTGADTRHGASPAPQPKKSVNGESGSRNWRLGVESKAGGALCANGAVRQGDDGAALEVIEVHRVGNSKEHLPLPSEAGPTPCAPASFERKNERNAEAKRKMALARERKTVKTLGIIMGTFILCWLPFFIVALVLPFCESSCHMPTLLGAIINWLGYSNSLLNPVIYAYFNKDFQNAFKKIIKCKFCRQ

[6] = target: T1, 5-hydroxytryptamine receptor 1F; assay: Agonist activity at human 5HT1F receptor expressed in LM(tk-) cells by [35S]GTPgammaS binding assay; assay type: functional, cell-based
[7] = target: 5-hydroxytryptamine receptor 1D (Homo sapiens) (UniProt P28221); assay: Inhibition of radioligand binding to human 5HT1D receptor at 10 uM
How it was run: (§3)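 Single-concentration radioligand displacement at 10 µM test compound in cell lines expressing the human 5-HT1A, 5-HT1B or 5-HT1D receptor. Read-out is percent inhibition of radioligand binding.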

[8] = target: T2, 5-hydroxytryptamine receptor 1A (Homo sapiens); assay: Inhibition of radioligand binding to human 5HT1A receptor at 10 uM; how it was run: as §3
[9] = target: 5-hydroxytryptamine receptor 1B (Homo sapiens) (UniProt P28222); assay: Inhibition of radioligand binding to human 5HT1B receptor at 10 uM; how it was run: as §3
[10] = target: 5-hydroxytryptamine receptor 1B (Homo sapiens) (UniProt P28222); assay: Binding affinity to human 5HT1B receptor by radioligand binding assay; how it was run: as §2
[11] = target: T3, 5-hydroxytryptamine receptor 1F (Homo sapiens) (UniProt P30939); assay: Agonist activity at human 5HT1F receptor expressed in LM(tk-) cells by [35S]GTPgammaS binding assay relative to 5-HT; assay type: functional, cell-based
T3 sequence (whole entry): T1 sequence (P30939 whole entry)

[12] = target: 5-hydroxytryptamine receptor 1D (Homo sapiens) (UniProt P28221); assay: Binding affinity to human 5HT1D receptor by radioligand binding assay; how it was run: as §2

5-HT1B/5-HT1F (Homo sapiens), sequence (P28222 whole entry, looked up, one chain of several): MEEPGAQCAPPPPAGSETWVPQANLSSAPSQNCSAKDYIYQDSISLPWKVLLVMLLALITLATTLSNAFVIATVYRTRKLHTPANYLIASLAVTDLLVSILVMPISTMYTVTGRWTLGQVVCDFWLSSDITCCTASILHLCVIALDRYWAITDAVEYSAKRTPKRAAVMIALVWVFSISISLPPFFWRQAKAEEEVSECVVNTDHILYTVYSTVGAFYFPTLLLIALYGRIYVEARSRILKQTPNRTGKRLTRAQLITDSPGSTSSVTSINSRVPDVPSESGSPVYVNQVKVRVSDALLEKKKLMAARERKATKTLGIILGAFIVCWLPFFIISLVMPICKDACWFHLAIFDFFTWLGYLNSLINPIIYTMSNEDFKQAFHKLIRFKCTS
5-hydroxytryptamine receptor 1B (Homo sapiens), sequence (P28222 whole entry): as the sequence (P28222 whole entry, looked up, one chain of several) above
5-HT1D/5-HT1F (Homo sapiens), sequence (P28221 whole entry, looked up, one chain of several): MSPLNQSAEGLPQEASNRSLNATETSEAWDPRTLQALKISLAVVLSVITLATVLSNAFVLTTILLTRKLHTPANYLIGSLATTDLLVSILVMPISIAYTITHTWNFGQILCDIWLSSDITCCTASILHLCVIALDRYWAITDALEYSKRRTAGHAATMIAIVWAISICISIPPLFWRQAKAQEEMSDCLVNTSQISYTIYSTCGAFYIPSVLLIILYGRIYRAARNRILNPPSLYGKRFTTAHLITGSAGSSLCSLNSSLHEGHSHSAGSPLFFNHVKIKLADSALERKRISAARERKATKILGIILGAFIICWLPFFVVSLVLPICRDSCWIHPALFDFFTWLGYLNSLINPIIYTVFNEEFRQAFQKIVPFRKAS
5-hydroxytryptamine receptor 1D (Homo sapiens), sequence (P28221 whole entry): as the sequence (P28221 whole entry, looked up, one chain of several) above

Compound: CN1CCC(C(=O)c2ccnc(NC(=O)c3ccc(F)cc3)c2)CC1
- Ratio Ki [1]: 0.7
- pKi [2]: 5.62
- Ratio Ki [3]: 0.5
- Ratio Ki [4]: 2

Compound: COc1c(NC(=O)c2ccc(F)cc2)cccc1C(=O)C1CCN(C)CC1
- Ratio Ki [1]: 0.5
- pKi [2]: 6.21
- Ratio Ki [3]: 3.4
- Ratio Ki [4]: 4.3

Compound: CN1CCC(c2c[nH]c3ccc(NC(=O)c4ccc(F)cc4)cc23)CC1
- Ratio Ki [1]: 5
- Ratio Ki [3]: 98
- Ratio Ki [4]: 54

Compound: CN1CCC(C(=O)c2cccc(NC(=O)c3ccc(F)cc3)c2F)CC1
- Activity [5]: inactive
- pEC50 [6]: 7.26
- inhibition [7]: < 50%
- inhibition [8]: < 50%
- pKi [2]: 8.08
- inhibition [9]: < 50%
- Activity [10]: inactive
- Emax [11]: 85%
- Activity [12]: inactive

Compound: CN1CCC(C(=O)c2cccc(NC(=O)c3ccc(F)cc3)c2O)CC1
- Activity [5]: inactive
- inhibition [7]: < 50%
- inhibition [8]: < 50%
- pKi [2]: 5.96
- Activity [12]: inactive
- Ratio Ki [4]: 2.5

Compound: CN1CCC(C(=O)c2ccc(F)c(NC(=O)c3ccc(F)cc3)c2)CC1
- inhibition [7]: < 50%
- Ratio Ki [1]: 2
- pKi [2]: 6.28
- inhibition [9]: < 50%
- Activity [10]: inactive
- Activity [12]: inactive

Compound: CN1CCC(C(=O)c2cncc(NC(=O)c3ccc(F)cc3)c2)CC1
- Ratio Ki [1]: 1
- pKi [2]: 5.49
- inhibition [9]: < 50%
- Activity [10]: inactive
- Ratio Ki [3]: 0.6

Compound: CN1CCC(C(=O)c2cc(F)cc(NC(=O)c3ccc(F)cc3)c2)CC1
- inhibition [7]: < 50%
- Ratio Ki [1]: 22
- pKi [2]: 7.39
- inhibition [9]: < 50%
- Activity [10]: inactive
- Activity [12]: inactive

Compound: Cc1c(NC(=O)c2ccc(F)cc2)cccc1C(=O)C1CCN(C)CC1
- Activity [5]: inactive
- inhibition [7]: < 50%
- inhibition [8]: < 50%
- pKi [2]: 6.06
- inhibition [9]: < 50%
- Activity [10]: inactive
- Activity [12]: inactive

Compound: CN1CCC(C(=O)c2cccc(NC(=O)c3ccc(F)cc3)c2)CC1
- pEC50 [6]: 7.06
- Ratio Ki [1]: 170
- pKi [2]: 8.29
- inhibition [9]: < 50%
- Activity [10]: inactive
- Ratio Ki [3]: 730
- Emax [11]: 79%

Compound: CN1CCC(C(=O)c2cc(NC(=O)c3ccc(F)cc3)ccn2)CC1
- Activity [5]: inactive
- inhibition [7]: < 50%
- inhibition [8]: < 50%
- inhibition [9]: < 50%
- Activity [10]: inactive
- Activity [12]: inactive

Compound: CN1CCC(C(=O)c2cc(NC(=O)c3ccc(F)cc3)ccc2F)CC1
- Activity [5]: inactive
- inhibition [7]: < 50%
- inhibition [8]: < 50%
- pKi [2]: 5.89
- inhibition [9]: < 50%
- Activity [10]: inactive
- Activity [12]: inactive

Compound: CN1CCC(C(=O)c2cccc(NC(=O)c3ccc(F)cc3)c2Cl)CC1
- Ratio Ki [1]: 0.3
- pKi [2]: 5.77
- Ratio Ki [3]: 0.2
- Ratio Ki [4]: 1.6

Compound: CN1CCC(C(=O)c2cccc(NC(=O)c3ccc(F)cc3)n2)CC1
- pEC50 [6]: 6.96
- Ratio Ki [1]: 91
- pKi [2]: 8.02
- inhibition [9]: < 50%
- Activity [10]: inactive
- Ratio Ki [3]: 110
- Emax [11]: 90%
